According to ChEMBL document CHEMBL4613270, “Structure-Activity Relationship Study Enables the Discovery of a Novel Berberine Analogue as the RXRα Activator to Inhibit Colon Cancer” (J Med Chem, 2020):
pKd: −log10 of the molar value. Calls of active or inactive are those of the source. The rule behind the calls is not given here.

Assays:
[1] = Tmax in Sprague-Dawley rat at 100 mg/kg, ig measured after 0.083 to 36 hrs by LC-MS/MS analysis; format: ADME, organism-based; conditions: in vivo, po
In short: (§1)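 SD rats (200 ± 20 g) randomized to three groups; single intragastric dose of 100 mg/kg or vehicle (0.5% CMC-Na). Tail-vein blood (0.5 mL) drawn at 0.083, 0.25, 0.5, 1, 2, 4, 8, 12, 24 and 36 h. Plasma separated by centrifugation at 2000 rpm for 10 min, frozen at -80 °C, then quantified by LC-MS/MS.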

[2] = target: T1, Retinoic acid receptor RXR-alpha (Homo sapiens) (UniProt P19793); assay: Activation of RXRalpha (unknown origin) expressed in human HCT116 cells co-expressing beta-catenin assessed as induction of RXRalpha interaction with beta-catenin at 30 to 60 uM incubated for 15 hrs by mammalian two-hybrid assay; format: cell-based; conditions: HCT-116
T1 sequence (whole entry): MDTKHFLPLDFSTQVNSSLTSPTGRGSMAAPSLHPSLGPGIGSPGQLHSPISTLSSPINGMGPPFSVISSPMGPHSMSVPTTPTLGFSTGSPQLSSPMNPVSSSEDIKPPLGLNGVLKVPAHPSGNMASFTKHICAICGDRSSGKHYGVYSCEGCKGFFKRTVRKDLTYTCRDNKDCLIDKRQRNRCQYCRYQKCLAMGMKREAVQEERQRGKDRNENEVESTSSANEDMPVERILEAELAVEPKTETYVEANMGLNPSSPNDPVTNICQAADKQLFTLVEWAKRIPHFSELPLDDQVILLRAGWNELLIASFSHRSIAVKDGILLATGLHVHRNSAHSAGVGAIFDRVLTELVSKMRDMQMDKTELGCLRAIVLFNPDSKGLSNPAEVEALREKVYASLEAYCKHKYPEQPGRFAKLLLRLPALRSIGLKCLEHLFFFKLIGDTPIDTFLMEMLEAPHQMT
In short: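 Mammalian two-hybrid: cells co-transfected by lipofection with pBIND-β-catenin/S33Y plus pACT-RXRα (RXRα–β-catenin) or pACT-c-Cbl (β-catenin–c-Cbl); 20 h after transfection, compound added for 15 h; cells lysed in passive lysis buffer, 4 °C, 1 h; firefly and Renilla luciferase read by dual-luciferase kit.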

[3] = AUC (0 to t) in Sprague-Dawley rat at 100 mg/kg, ig measured after 0.083 to 36 hrs by LC-MS/MS analysis; format: ADME, organism-based; set-up: time upper 36 hr, time lower 0.083 hr, dose 100 mg/kg, route intragastric; conditions: in vivo, po; in short: as §1
[4] = Bioavailability in Sprague-Dawley rat at 100 mg/kg, ig measured after 0.083 to 36 hrs by LC-MS/MS analysis; format: ADME, organism-based; conditions: in vivo, po; in short: as §1
[5] = Toxicity in BALB/c mouse xenografted with human KM12C cells assessed as effect on biochemical parameter by measuring triglyceride level at 100 mg/kg, ig dosed daily for 15 days by automatic chemistry analyzer based analysis (reference value: 0.96 +/- 0.056 mmol/L); format: organism-based; conditions: in vivo, po, 360 h
[6] = target: T1, Retinoic acid receptor RXR-alpha (Homo sapiens); assay: In-vivo activation of RXRalpha in BALB/c mouse xenografted with human KM12C cells assessed as induction of beta-catenin protein degradation at 100 mg/kg, ig dosed daily for 15 days by Western blot analysis; format: functional, organism-based
[7] = target: T1, Retinoic acid receptor RXR-alpha (Homo sapiens); assay: Activation of RXRalpha in human KM12C cells assessed as reduction in Cdc2 protein expression at 25 to 50 uM incubated for 15 hrs by Western blot analysis; format: cell-based
[8] = target: T1, Retinoic acid receptor RXR-alpha (Homo sapiens); assay: Activation of RXRalpha in human HCT116 cells assessed as inhibition of Wnt/beta-catenin-dependent transcriptional activity at 30 to 60 uM incubated for 15 hrs by TOP/FOP luciferase assay; format: cell-based; conditions: HCT-116
In short: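 TOP/FOP reporter: cells co-transfected by lipofection with pRL-TK plus TOPflash or FOPflash; compound added 20 h after transfection for 15 h; passive lysis at 4 °C, 1 h; firefly and Renilla luciferase measured by dual-luciferase assay.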

[9] = target: T1, Retinoic acid receptor RXR-alpha (Homo sapiens); assay: Activation of RXRalpha in human SW620 cells assessed as reduction in Cdc2 mRNA expression at 40 to 80 uM incubated for 15 hrs by real-time PCR analysis; format: cell-based; conditions: SW-620
[10] = target: T1, Retinoic acid receptor RXR-alpha (Homo sapiens); assay: Activation of RXRalpha in human HCT116 cells assessed as increase in p21 (WAF1/CIP1) protein expression at 30 to 60 uM incubated for 15 hrs by Western blot analysis; format: cell-based; conditions: HCT-116
[11] = Toxicity in BALB/c mouse xenografted with human KM12C cells assessed as effect on biochemical parameter by measuring urea […] level at 100 mg/kg, ig dosed daily for 15 days by automatic chemistry analyzer based analysis (reference value: 8.21 +/- 0.26 mmol/L); format: organism-based; conditions: in vivo, po, 360 h
[12] = Toxicity in BALB/c mouse xenografted with human KM12C cells assessed as effect on biochemical parameter by measuring creatinine level at 100 mg/kg, ig dosed daily for 15 days by automatic chemistry analyzer based analysis (reference value: 27.02 +/- 1.22 umol/L); format: organism-based; conditions: in vivo, po, 360 h
[13] = Toxicity in BALB/c mouse xenografted with human KM12C cells assessed as effect on biochemical parameter by measuring ALP level at 100 mg/kg, ig dosed daily for 15 days by automatic chemistry analyzer based analysis (reference value: 76.53 +/- 4.31 U/L); format: organism-based; conditions: in vivo, po, 360 h
[14] = target: T1, Retinoic acid receptor RXR-alpha (Homo sapiens); assay: Activation of RXRalpha LBD (unknown origin) expressed in human KM12C cells at 50 uM incubated for 15 hrs by luciferase reporter gene assay; format: cell-based
In short: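 KM12C co-transfected with pG5luc and pBIND-RXRα-LBD (Gal4-fusion one-hybrid); 20 h post-transfection treated 15 h with 50 μM compound; dual-luciferase read-out (firefly/Renilla) after passive lysis at 4 °C, 1 h; basal activity normalized to 1.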

[15] = target: T1, Retinoic acid receptor RXR-alpha (Homo sapiens); assay: In-vivo activation of RXRalpha in BALB/c mouse xenografted with human KM12C cells assessed as increase in p21 (WAF1/CIP) protein expression at 100 mg/kg, ig dosed daily for 15 days by Western blot analysis; format: functional, organism-based
[16] = target: T1, Retinoic acid receptor RXR-alpha (Homo sapiens); assay: Activation of RXRalpha in human KM12C cells assessed as […] crease in p21 (WAF1/CIP1) mRNA expression at 25 to 50 uM incubated for 15 hrs by real-time PCR analysis; format: cell-based
[17] = target: T2, Retinoic acid receptor RXR-alpha (Homo sapiens, UniProt P19793); assay: Binding affinity to His-tagged RXRalpha LBD (unknown origin) expressed in Escherichia coli strain BL21 (DE3) by fluorescence quenching analysis
T2 sequence (P19793 whole entry): T1 sequence (whole entry)
In short: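 His-RXRα-LBD expressed from pET15b in E. coli BL21(DE3), induced with 0.1 mM IPTG at 16 °C for 16 h, purified on Ni-NTA. Protein held at 1 μM in PBS pH 7.4 and titrated with ligand (2–30 μM). Excitation 280 nm, emission scanned 290–600 nm, DMSO blank subtracted, each spectrum measured three times. Apparent Kd taken from the titration curve.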

[18] = target: T1, Retinoic acid receptor RXR-alpha (Homo sapiens); assay: Activation of RXRalpha in human HCT116 cells assessed as reduction in c-Myc mRNA expression at 30 to 60 uM incubated for 15 hrs by real-time PCR analysis; format: cell-based; conditions: HCT-116

Structure (SMILES) | Tmax [1] [h] | Activity [2] | AUC(0-t) [3] [ng·h/mL] | bioavailability [4] [%] | Activity [5] [mmol/L] | Activity [6] | Activity [7] | Activity [8] | Activity [9] | Activity [10] | Activity [11] [mmol/L] | Activity [12] [µmol/L] | Activity [13] [U/L] | Activity [14] | Activity [15] | Activity [16] | pKd [17] | Activity [18]
COc1ccc2cc3[n+](cc2c1OC)CCc1cc2c(cc1-3)OCO2.[Cl-] [BERBERINE CHLORIDE] | 2 | Active | 99 | 0.544 | 0.77 | Active | Active | Active | Active | Active | 8.08 | 24.36 | 71.28 | Active | Active | Active | 4.61 | Active
COc1ccc2c(c1)CC[n+]1cc3c(OC)cccc3cc1-2.[Cl-] | 2 | Active | 2100 | 14.2 | 0.74 | Active | Active | Active | Active | Active | 8.39 | 28.95 | 78.35 | Active | Active | Active | 4.72 | Active
